Measured values as given in ChEMBL document CHEMBL4138207, “Phenolic Substances from Ocimum Species Enhance Glucose-Stimulated Insulin Secretion and Modulate the Expression of Key Insulin Regulatory Genes in Mice Pancreatic Islets” (J Nat Prod, 2017).
The source made the active and inactive calls. The rule behind the calls is not given here.

Assays:
[1] = test system: Pancreatic islet; assay: Upregulation of INSR mRNA expression in NMRI mouse pancreatic islets at 10^-8 M after 72 hrs by Taqman-based qRT-PCR analysis; assay type: functional, cell-based
How it was run: (§1)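 Female NMRI mouse islets were exposed 72 h to compound at 10−8 M in RPMI with 11.1 mM glucose. Islets from 2–3 mice (180–200) were pooled for Trizol RNA extraction. Reverse transcription and 14-cycle preamplification preceded TaqMan real-time PCR. Data were normalized to the geometric mean of 18S and Hprt1 by the (1+efficiency)−ΔCT method and expressed as fold versus untreated control. Samples were run in triplicate, each measured in triplicate.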

[2] = Induction of 16.7 mM glucose-stimulated insulin secretion in NMRI mouse pancreatic islets at 10^-6 M after 60 mins by radioimmunoassay relative to 16.7 mM glucose control; assay type: functional, Pancreatic islet
How it was run: (§2)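 Female NMRI mouse islets, cultured overnight, were preincubated 30 min in KRB with 3.3 mM glucose and 0.1% BSA. Single islets were then incubated 60 min at 37 °C in HEPES-KRB (pH 7.4) with 16.7 mM glucose plus compound at 10−10, 10−8 or 10−6 M, diluted from 10−4 M aqueous stock. Medium insulin was measured by RIA and expressed as fold of the 16.7 mM glucose control; 24 replicates.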

[3] = Induction of 16.7 mM glucose-stimulated insulin secretion in NMRI mouse pancreatic islets at 10^-10 M after 60 mins by radioimmunoassay relative to 16.7 mM glucose control; assay type: functional, Pancreatic islet; how it was run: as §2
[4] = test system: Pancreatic islet; assay: Upregulation of […] mRNA expression in NMRI mouse pancreatic islets at 10^-8 M after 72 hrs by Taqman-based qRT-PCR analysis; assay type: functional, cell-based; how it was run: as §1
[5] = Induction of 3.3 mM glucose-stimulated insulin secretion in NMRI mouse pancreatic islets at 10^-6 M after 60 mins by radioimmunoassay; assay type: cell-based; details: pancreatic islet, 1 h, 1 µM
How it was run: (§3)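 Islets from adult female NMRI mice (22–25 g), collagenase-isolated and cultured overnight in RPMI 1640 (11.1 mM glucose, 10% FCS) at 37 °C. After 30 min preincubation in KRB with 3.3 mM glucose and 0.1% BSA, single islets were incubated 60 min at 37 °C in HEPES-KRB (pH 7.4) at 3.3, 6.6, 11.1 or 16.7 mM glucose ± compound at 10−6 M. Insulin in the medium was measured by RIA, reported in ng/mL; n = 16 per treatment.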

[6] = test system: Pancreatic islet; assay: Upregulation of GCGR mRNA expression in NMRI mouse pancreatic islets at 10^-8 M after 72 hrs by Taqman-based qRT-PCR analysis; assay type: functional, cell-based; how it was run: as §1
[7] = Induction of 16.7 mM glucose-stimulated insulin secretion in NMRI mouse pancreatic islets at 10^-8 M after 60 mins by radioimmunoassay relative to 16.7 mM glucose control; assay type: functional, Pancreatic islet; how it was run: as §2
[8] = test system: Pancreatic islet; assay: Upregulation of INS2 mRNA expression in NMRI mouse pancreatic islets at 10^-8 M after 72 hrs by Taqman-based qRT-PCR analysis; assay type: functional, cell-based; how it was run: as §1
[9] = test system: Pancreatic islet; assay: Induction of 16.7 mM glucose-stimulated insulin secretion in NMRI mouse pancreatic islets at 10^-6 M after 60 mins by radioimmunoassay; assay type: functional, cell-based; how it was run: as §3
[10] = Induction of 3.3 mM glucose-stimulated insulin secretion in NMRI mouse pancreatic islets at 10^-8 M pretreated for 72 hrs in presence of 11.1 mM glucose followed by 3.3 mM glucose stimulation after 60 mins by radioimmunoassay; assay type: cell-based; details: pancreatic islet, 1 h, 0.01 µM
How it was run: (§4)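 Islets from female NMRI mice were cultured 72 h in RPMI with 11.1 mM glucose and 10% FCS, ± compound at 10−8 M final. They were rinsed and preincubated 30 min in KRB with 3.3 mM glucose and 0.1% BSA. Single islets were then stimulated 60 min at 37 °C with 3.3 or 16.7 mM glucose. Insulin was measured by RIA as fold of the 16.7 mM glucose control; 24 replicates.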

[11] = test system: Pancreatic islet; assay: Upregulation of GLUT2 mRNA expression in NMRI mouse pancreatic islets at 10^-8 M after 72 hrs by Taqman-based qRT-PCR analysis; assay type: functional, cell-based; how it was run: as §1
[12] = Induction of 6.6 mM glucose-stimulated insulin secretion in NMRI mouse pancreatic islets at 10^-6 M after 60 mins by radioimmunoassay; assay type: cell-based; details: pancreatic islet, 1 h, 1 µM; how it was run: as §3
[13] = test system: Pancreatic islet; assay: Upregulation of IRS1 mRNA expression in NMRI mouse pancreatic islets at 10^-8 M after 72 hrs by Taqman-based qRT-PCR analysis; assay type: functional, cell-based; how it was run: as §1
[14] = test system: Pancreatic islet; assay: Upregulation of INS1 mRNA expression in NMRI mouse pancreatic islets at 10^-8 M after 72 hrs by Taqman-based qRT-PCR analysis; assay type: functional, cell-based; how it was run: as §1
[15] = test system: Pancreatic islet; assay: Upregulation of PDX1 mRNA expression in NMRI mouse pancreatic islets at 10^-8 M after 72 hrs by Taqman-based qRT-PCR analysis; assay type: functional, cell-based; how it was run: as §1
[16] = Induction of 16.7 mM glucose-stimulated insulin secretion in NMRI mouse pancreatic islets at 10^-8 M pretreated for 72 hrs in presence of 11.1 mM glucose followed by 16.7 mM glucose stimulation after 60 mins by radioimmunoassay relative to 16.7 mM glucose control; assay type: functional, Pancreatic islet; how it was run: as §4
[17] = test system: Pancreatic islet; assay: (§5) Induction of 11.1 mM glucose-stimulated insulin secretion in NMRI mouse pancreatic islets at 10^-6 M after 60 mins by radioimmunoassay relative to control; assay type: functional; how it was run: as §3
[18] = as §5; assay type: functional, Pancreatic islet; how it was run: as §3

O=c1cc(-c2ccc(O)cc2)oc2c([C@@H]3O[C@H](CO)[C@@H](O)[C@H](O)[C@H]3O)c(O)c([C@@H]3O[C@H](CO)[C@@H](O)[C@H](O)[C@H]3O)c(O)c12
Activity [1]: Active | fold change (FC) [2]: 2.3 | fold change (FC) [3]: 2.5 | Activity [4]: inactive | Activity [5]: Non-Toxic | Activity [6]: inactive | fold change (FC) [7]: 2.3 | Activity [8]: inactive | Activity [9]: Active | Activity [10]: Non-Toxic | Activity [11]: inactive | Activity [12]: Non-Toxic | Activity [13]: inactive | Activity [14]: inactive | Activity [15]: inactive | fold change (FC) [16]: 2.2

O=C(O)/C=C/c1ccc(O)c(O)c1 [CAFFEIC ACID]
Activity [1]: inactive | fold change (FC) [2]: 2 | Activity [17]: inactive | Activity [4]: Active | Activity [5]: Non-Toxic | Activity [6]: inactive | fold change (FC) [7]: 1.7 | Activity [8]: inactive | Activity [9]: Active | Activity [10]: Non-Toxic | Activity [11]: Active | Activity [12]: Non-Toxic | Activity [13]: inactive | Activity [14]: inactive | Activity [15]: Active | fold change (FC) [16]: 1.5

O=C(/C=C/c1ccc(O)c(O)c1)O[C@@H](C(=O)O)[C@@H](O)C(=O)O [CAFTARIC ACID]
Activity [1]: Active | fold change (FC) [2]: 5.5 | fold change (FC) [3]: 2.8 | Activity [4]: inactive | Activity [5]: Non-Toxic | Activity [6]: inactive | fold change (FC) [7]: 5.1 | Activity [8]: Active | Activity [9]: Active | Activity [10]: Non-Toxic | Activity [11]: inactive | Activity [12]: Non-Toxic | Activity [13]: inactive | Activity [14]: Active | Activity [15]: inactive | fold change (FC) [16]: 3.2

O=C(/C=C/c1ccc(O)c(O)c1)O[C@@H](C(=O)O)[C@@H](OC(=O)/C=C/c1ccc(O)c(O)c1)C(=O)O [CICHORIC ACID]
Activity [1]: Active | fold change (FC) [2]: 4.1 | fold change (FC) [3]: 1.8 | Activity [4]: inactive | Activity [5]: Non-Toxic | Activity [6]: inactive | fold change (FC) [7]: 1.9 | Activity [8]: Active | Activity [9]: Active | Activity [10]: Non-Toxic | Activity [11]: inactive | Activity [12]: Non-Toxic | Activity [13]: Active | Activity [14]: Active | Activity [15]: Active | fold change (FC) [16]: 3.5

O=C(/C=C/c1ccc(O)c(O)c1)O[C@H](Cc1ccc(O)c(O)c1)C(=O)O [ROSMARINIC ACID]
Activity [1]: Active | fold change (FC) [2]: 4.9 | fold change (FC) [3]: 3.3 | Activity [18]: 68% | Activity [4]: inactive | Activity [5]: Non-Toxic | Activity [6]: inactive | fold change (FC) [7]: 2.8 | Activity [8]: Active | Activity [9]: Active | Activity [10]: Non-Toxic | Activity [11]: Active | Activity [12]: Non-Toxic | Activity [13]: Active | Activity [14]: Active | Activity [15]: Active | fold change (FC) [16]: 3.4
